Results from the RNAGym collection of RNA variant scans (doi:10.1126/science.aae0568).
Variants at the floor of the assay were thinned out.

B1: tRNA (parent)
chain: GUUCCGUUGGCGUAAUGGUAACGCGUCUCCCUCCUAAGGAGAAGACUGCGGGUUCGAGUCCCGUACGGAACG

Variants of: B1
Assay: yeast fitness relative to wild type (ratio to wild type); higher = fitter; tRNA-Arg(CCU), competitive growth, 37 C, YPD
Procedure, shortened: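 The tRNA-Arg(CCU) gene variants were made by chemical synthesis with a 3% per-site mutation rate at 69 sites and inserted at the native genomic locus of Saccharomyces cerevisiae. After pooling, the strains were competed in YPD at 37°C for 24 hours in six parallel replicates. Gene amplicons from the start population and each end population were read by 100-nucleotide paired-end sequencing, and Darwinian fitness relative to wild type was taken from genotype frequency changes. Genotypes needed ≥ 100 starting reads, and estimates < 0.5 were set to 0.5.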

Going from A20G A21G to A20C C27U G51C U64A C66U A69C, the yeast fitness falls from 0.986 to no more than 0.5.

Compared with A20C U32G A45G U53A U54A, A20C C27U A37C A42G C66U is lower in yeast fitness: 0.533 for the first, no more than 0.5 for the second.

Going from A20C C29U G50C U59G C62U G68A to A20G A43G U47G G67C, the yeast fitness falls from 0.567 to no more than 0.5.

Compared with A20C C29G G52A, A20C C24G U64C is higher in yeast fitness: no more than 0.5 for the first, 0.56 for the second.

A20G A36U C49G and A20G A40G G50C A65G C66U cannot be ordered by yeast fitness: no more than 0.5 for the first, no more than 0.5 for the second.

Compared with A20G A65G, A20G A42G G58A is lower in yeast fitness: 0.986 for the first, 0.806 for the second.

Going from A20C C30U to A20G A40G G44A C46G, the yeast fitness falls from 0.903 to no more than 0.5.

Compared with A20C G58C, A20C C34A G63C is lower in yeast fitness: 1.03 for the first, no more than 0.5 for the second.

A20C U28C C30A G44C A45G C55A G63C and A20C U35A A36G G44C G68U cannot be ordered by yeast fitness: no more than 0.5 for the first, no more than 0.5 for the second.

Compared with A20C C49G, A20C C49U is higher in yeast fitness: 0.795 for the first, 1.03 for the second.

Compared with A20C G44C C61U, A20C U28C A40U is higher in yeast fitness: 0.56 for the first, 0.971 for the second.

A20C C34U C60A C66U A70U and A20C G38A A57U cannot be ordered by yeast fitness: no more than 0.5 for the first, no more than 0.5 for the second.

First: A20C G44A C46U A69C
Second: A20G C22G C27G C30U C31G G51C C61G
The yeast fitness of the first is higher: 0.698 for the first, no more than 0.5 for the second.

A20C C34G C66U and A20C C34A G56C cannot be ordered by yeast fitness: no more than 0.5 for the first, no more than 0.5 for the second.

First: A20C U47A G48C
Second: A20C C29G C62A
The yeast fitness of the first is higher: 0.526 for the first, no more than 0.5 for the second.

Going from A20C G44A to A20G A36U, the yeast fitness falls from 0.778 to 0.644.

Going from A20G A36G to A20C G67C A69G, the yeast fitness falls from 1.01 to 0.539.

First: A20C C46G C62G
Second: A20G A43U G48A
The yeast fitness of the first is lower: 0.529 for the first, 0.73 for the second.

First: A20G A36U C55G
Second: A20C G52A
The yeast fitness of the first is lower: no more than 0.5 for the first, 0.705 for the second.

A20G A36G A37U and A20G A43C G56A A57U cannot be ordered by yeast fitness: no more than 0.5 for the first, no more than 0.5 for the second.

Going from A20C C30G U53G C61G to A20C C29G A65U, the yeast fitness falls from 0.621 to 0.51.

Compared with A20C C29U C66U, A20C C24U C61G is lower in yeast fitness: 0.603 for the first, no more than 0.5 for the second.

First: A20C C27U A40C
Second: A20C C34A C62U
The yeast fitness of the first is higher: 0.63 for the first, no more than 0.5 for the second.

A20C U28C C29A A36U A40U C49G G63C A70U and A20C C27U C34G A43C C61U C62G cannot be ordered by yeast fitness: no more than 0.5 for the first, no more than 0.5 for the second.

Going from A20C C30U G68A to A20G A37G G38A C55U U59G, the yeast fitness rises from no more than 0.5 to 0.563.

Compared with A20G A36U C66A, A20C C30A C55A is higher in yeast fitness: 0.529 for the first, 0.571 for the second.

Going from A20C C30A C55G to A20C U28C C34A, the yeast fitness rises from 0.557 to 0.791.

Going from A20C C34A A37G C62U C66U to A20C C34U C66U, the yeast fitness falls from 0.554 to 0.543.

Going from A20C C30U C61A to A20G A40G, the yeast fitness rises from no more than 0.5 to 0.888.

Compared with A20C G44C A70U, A20C C24G C33G is lower in yeast fitness: 0.573 for the first, no more than 0.5 for the second.

A20G A37G G44A A65U and A20C C34U G52A G68A cannot be ordered by yeast fitness: no more than 0.5 for the first, no more than 0.5 for the second.

Going from A20C G25C C33U C60A C66G to A20C G56A G67A, the yeast fitness rises from no more than 0.5 to 0.577.

First: A20G A21G C22U
Second: A20C U26A C61A A65U
The yeast fitness of the first is higher: 0.564 for the first, 0.555 for the second.

First: A20C C55U C66G
Second: A20C C27U A69U
The yeast fitness of the first is lower: no more than 0.5 for the first, 0.81 for the second.

Compared with A20C C30U C46A C62G A65G, A20C C34G A43C G56A C61U A65G is lower in yeast fitness: 0.534 for the first, no more than 0.5 for the second.

Compared with A20C G48A C49A, A20C C24U A42U U59C is higher in yeast fitness: 0.557 for the first, 0.619 for the second.

A20G A42C A45C G67C and A20C C30U G51C C55G A57U C66U cannot be ordered by yeast fitness: no more than 0.5 for the first, no more than 0.5 for the second.

Compared with A20G C22G C27G C30U C31G G51C C61A A69C, A20C C27U C55U is higher in yeast fitness: no more than 0.5 for the first, 0.76 for the second.

Going from A20C G23A U35A G52C C55A to A20C U28A A70G, the yeast fitness rises from no more than 0.5 to 0.564.

Going from A20C U26C C30U C61A to A20G A37C G68A, the yeast fitness rises from no more than 0.5 to 0.515.

Compared with A20G A36C G48C U53C A70C, A20C G41A is higher in yeast fitness: no more than 0.5 for the first, 0.779 for the second.

Going from A20G A40C A42U A43C G48A to A20G A36U G68C, the yeast fitness falls from 0.562 to 0.535.

First: A20C C33A A70G
Second: A20C C31U
The yeast fitness of the first is lower: 0.592 for the first, 1.03 for the second.

Compared with A20C C31G, A20C C49G G67A is lower in yeast fitness: 0.744 for the first, 0.59 for the second.

Going from A20G A36C C49G C61G C62G to A20G A65G A70C, the yeast fitness rises from no more than 0.5 to 0.694.

Compared with A20C G41C A42C G56A U64C, A20C C27G is higher in yeast fitness: no more than 0.5 for the first, 0.633 for the second.

Compared with A20G A43G A65U, A20G C22A A42G is lower in yeast fitness: 0.596 for the first, 0.557 for the second.

A20C C30G C60G and A20G A37C G39A A65U A70C cannot be ordered by yeast fitness: no more than 0.5 for the first, no more than 0.5 for the second.

A20C U35C G51C C60G A70U and A20C C30G A40G cannot be ordered by yeast fitness: no more than 0.5 for the first, no more than 0.5 for the second.

First: A20C U59A C62G A70C
Second: A20G A42C
The yeast fitness of the first is lower: no more than 0.5 for the first, 1.05 for the second.

Going from A20G A42G to A20C C34G A43U, the yeast fitness falls from 0.969 to no more than 0.5.

First: A20C G48A
Second: A20C C34U G52A
The yeast fitness of the first is higher: 0.908 for the first, 0.574 for the second.

First: A20C C27U A37C A42G
Second: A20C G23A C29U A36C A43C
The yeast fitness of the first is higher: 0.688 for the first, no more than 0.5 for the second.

Going from A20G A43G to A20G A43C, the yeast fitness rises from 1.07 to 1.09.

Compared with A20G A45C A69U, A20G C22U A37U G41C C46A is lower in yeast fitness: 0.729 for the first, no more than 0.5 for the second.

A20C C31A C34G A57G A65U and A20C G52A G68A cannot be ordered by yeast fitness: no more than 0.5 for the first, no more than 0.5 for the second.

Going from A20C C46A C49G to A20G A21G C29G C46G G52A, the yeast fitness falls from 0.548 to no more than 0.5.

Going from A20C C30A C55A G67A to A20C C49A G52A C61U, the yeast fitness falls from 0.534 to no more than 0.5.

A20G A21G C34G C61U A70C and A20C G44A C60A G67A cannot be ordered by yeast fitness: no more than 0.5 for the first, no more than 0.5 for the second.

First: A20C C33A G39A
Second: A20C C27U G67U
The yeast fitness of the first is lower: no more than 0.5 for the first, 0.674 for the second.

First: A20C G25C G44C G58A G68C
Second: A20G C22G
The yeast fitness of the first is lower: no more than 0.5 for the first, 0.952 for the second.

First: A20G A37U
Second: A20G A37C
The yeast fitness of the first is lower: 0.795 for the first, 0.929 for the second.

First: A20C U53C
Second: A20G A37U C62A
The yeast fitness of the first is higher: 0.717 for the first, no more than 0.5 for the second.

A20C C60G C62U and A20C U59A A65C A70C cannot be ordered by yeast fitness: no more than 0.5 for the first, no more than 0.5 for the second.

Going from A20C G56A to A20C G56U, the yeast fitness falls from 0.866 to 0.765.

Going from A20C C55U G67A to A20C G63A, the yeast fitness rises from 0.53 to 0.843.

A20C G44C G48A G51A and A20C C62A G68C cannot be ordered by yeast fitness: no more than 0.5 for the first, no more than 0.5 for the second.

Compared with A20G C22U A43G, A20C C29U is higher in yeast fitness: 0.624 for the first, 0.715 for the second.

Going from A20C C29A to A20C C31G A36G, the yeast fitness rises from 0.635 to 0.764.

Going from A20G A40C A42U A43C G48A C66U to A20C U59C, the yeast fitness rises from 0.532 to 0.749.

Going from A20C C60A to A20C C30G C46A U47G C49A G52A G58C U64G A65G, the yeast fitness falls from 0.587 to no more than 0.5.

Compared with A20G A40G A57U A65G, A20C U28G A69C is higher in yeast fitness: no more than 0.5 for the first, 0.714 for the second.

A20G A45C G50A U54G and A20C G25C C33A C55A cannot be ordered by yeast fitness: no more than 0.5 for the first, no more than 0.5 for the second.

First: A20C C55U
Second: A20C U64G
The yeast fitness of the first is lower: 0.612 for the first, 0.746 for the second.

Compared with A20G A43C A57U, A20G A40C A42U A43C G50A is lower in yeast fitness: 0.538 for the first, no more than 0.5 for the second.

First: A20C G25C A40C A43C C55A C61G C66G
Second: A20C C46G
The yeast fitness of the first is lower: no more than 0.5 for the first, 1.02 for the second.

A20C C34A A37G C46A A70C and A20C C29U C49G G63C C66G cannot be ordered by yeast fitness: no more than 0.5 for the first, no more than 0.5 for the second.

First: A20G
Second: A20C G23A C55G C60A
The yeast fitness of the first is higher: 1 for the first, 0.561 for the second.

A20C C24U G44A C60G and A20G A57C C62U cannot be ordered by yeast fitness: no more than 0.5 for the first, no more than 0.5 for the second.

A20C C29U U32A C62U A70U and A20C C34G G67U A69G cannot be ordered by yeast fitness: no more than 0.5 for the first, no more than 0.5 for the second.

Compared with A20G C22A A37C A65G, A20C C24U A57G C61U is higher in yeast fitness: no more than 0.5 for the first, 0.617 for the second.

Compared with A20C C31A U59C, A20G A45C A70C is higher in yeast fitness: 0.599 for the first, 0.789 for the second.

First: A20G C22G C27G C30U C31G G51C G63A A65G
Second: A20C C34G
The yeast fitness of the first is lower: no more than 0.5 for the first, 0.527 for the second.

Variant A20C C34U has a yeast fitness of 0.65.
